Data: ChEMBL document CHEMBL1800069, “Structure-based design of a new series of D-glutamic acid based inhibitors of bacterial UDP-N-acetylmuramoyl-L-alanine:D-glutamate ligase (MurD)” (J Med Chem, 2011)
In brackets after ≈: the same amount, converted by molar mass. Activity calls are given as the source filed them. No cut-off for these calls is given here.

Key:
[1] = Inhibition of Escherichia coli MurD ligase catalyzed addition of D-Glu to UDP-MurNAc-L-Ala after 15 mins by colorimetric analysis
How it was run: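 Malachite green colorimetric detection of orthophosphate released by E. coli MurD ligase, with 0.01% Triton X-100 present to avoid aggregate-based nonspecific inhibition. IC50 is taken as the inhibitor concentration that leaves 50% residual enzyme activity.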

Escherichia coli [2] = assay: Inhibition of Escherichia coli MurD ligase catalyzed addition of D-Glu to UDP-MurNAc-L-Ala assessed as residual activity at 500 uM after 15 mins by colorimetric analysis
How it was run: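 E. coli MurD activity read by malachite green detection of released orthophosphate, with 0.01% Triton X-100 present. Residual activity (%) measured with 500 μM test compound. Values are the mean of two independent experiments, with standard deviations within ±10% of the mean.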

Enterococcus faecalis = assay: Antibacterial activity against Enterococcus faecalis ATCC 29212 after 18 to 24 hrs by CLSI method; type: functional
Pseudomonas aeruginosa = assay: Antibacterial activity against Pseudomonas aeruginosa ATCC 27853 after 18 to 24 hrs by CLSI method; type: functional, organism-based
Escherichia coli [3] = assay: Antibacterial activity against Escherichia coli ATCC 25922 after 18 to 24 hrs by CLSI method; type: functional, organism-based
Staphylococcus aureus = assay: Antibacterial activity against Staphylococcus aureus ATCC 29213 after 18 to 24 hrs by CLSI method; type: functional

IC50 [1] | Activity (Escherichia coli [2]) | SMILES | also measured
40 µM |  | O=C(O)CC[C@@H](NC(=O)c1cccc(CN(C(=O)C(=O)O)c2ccc(/C=C3\SC(=O)NC3=O)cc2)c1)C(=O)O | 
 | 89% | O=C(O)CC[C@@H](NC(=O)c1cccc(CNc2cccc(OCC(=O)O)c2)c1)C(=O)O | 
 | 88% | O=C(O)CC[C@@H](NC(=O)c1ccc(NCc2ccc(/C=C3\SC(=O)NC3=O)cc2)cc1)C(=O)O | 
 | 99% | O=C(O)CC[C@@H](NC(=O)c1cccc(CNc2ccc(/C=C3\NC(=O)NC3=O)cc2)c1)C(=O)O | 
3 µM |  | O=C(O)CC[C@@H](NC(=O)c1cccc(CN(C(=O)CC(=O)O)c2ccc(/C=C3\SC(=S)NC3=O)cc2)c1)C(=O)O | MIC (Enterococcus faecalis): 128 µg/mL (≈ 219 µM); Activity (Pseudomonas aeruginosa): inactive; Activity (Escherichia coli [3]): inactive
 | 85% | N=C1NC(=O)/C(=C/c2ccc(NCc3cccc(C(=O)N[C@H](CCC(=O)O)C(=O)O)c3)cc2)S1 | 
 | 96% | O=C(O)/C=C/c1ccc(NCc2cccc(C(=O)N[C@H](CCC(=O)O)C(=O)O)c2)cc1 | 
253 µM |  | O=C(O)CC[C@@H](NC(=O)c1cc(CNc2ccc(/C=C3\SC(=S)NC3=O)cc2)ccc1F)C(=O)O | 
 | 71% | O=C(O)CC[C@@H](NC(=O)c1cc(CNc2ccc(/C=C3\SC(=O)NC3=O)cc2)ccc1F)C(=O)O | 
105 µM |  | O=C(O)CCC(=O)N(Cc1cccc(C(=O)N[C@H](CCC(=O)O)C(=O)O)c1)c1ccc(/C=C2\SC(=O)NC2=O)cc1 | 
15 µM |  | O=C(O)CC[C@@H](NC(=O)c1cccc(CN(C(=O)CC(=O)O)c2ccc(/C=C3\SC(=O)NC3=O)cc2)c1)C(=O)O | 
 |  | COC(=O)CC[C@@H](NC(=O)c1cccc(CN(C(=O)CC(=O)OC)c2ccc(/C=C3\SC(=S)NC3=O)cc2)c1)C(=O)OC | Activity (Staphylococcus aureus): inactive; Activity (Enterococcus faecalis): inactive; Activity (Pseudomonas aeruginosa): inactive; Activity (Escherichia coli [3]): inactive
7 µM |  | O=C(O)CCC(=O)N(Cc1cccc(C(=O)N[C@H](CCC(=O)O)C(=O)O)c1)c1ccc(/C=C2\SC(=S)NC2=O)cc1 | MIC (Staphylococcus aureus): 128 µg/mL (≈ 213 µM); MIC (Enterococcus faecalis): 128 µg/mL (≈ 213 µM); Activity (Pseudomonas aeruginosa): inactive; Activity (Escherichia coli [3]): inactive
 |  | COC(=O)CCC(=O)N(Cc1cccc(C(=O)N[C@H](CCC(=O)OC)C(=O)OC)c1)c1ccc(/C=C2\SC(=S)NC2=O)cc1 | Activity (Staphylococcus aureus): inactive; Activity (Enterococcus faecalis): inactive; Activity (Pseudomonas aeruginosa): inactive; Activity (Escherichia coli [3]): inactive
 | 87% | O=C(O)CC[C@@H](NC(=O)c1cccc(CNc2ccc(OCC(=O)O)cc2)c1)C(=O)O | 
 | 94% | O=C(O)CC[C@@H](NC(=O)c1ccc2ccn(Cc3ccc(OCC(=O)O)cc3)c2c1)C(=O)O | 
124 µM |  | O=C(O)CC[C@@H](NC(=O)c1cc(CNc2ccc(/C=C3\SC(=S)NC3=O)cc2)ccc1O)C(=O)O | 
5 µM |  | O=C(O)CC[C@@H](NC(=O)c1cccc(CN(C(=O)C(=O)O)c2ccc(/C=C3\SC(=S)NC3=O)cc2)c1)C(=O)O | 
